By Ki is commonly meant a measure of affinity in units of concentration, obtained from inhibition or displacement.

One test concerns the target Carbonic anhydrase 9 (Homo sapiens, UniProt Q16790). Description: Inhibition of human carbonic anhydrase 9 preincubated for 15 mins measured for 10 to 100 sec using phenol red indicator-based stopped flow assay. In short, it runs like this:
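In-house recombinant human enzyme; stopped-flow CO2 hydration at 1.7–17 mM CO2, with 0.2 mM phenol red read at 557 nm in 20 mM Hepes pH 7.5 and 20 mM Na2SO4. Inhibitor (diluted from 0.1 mM aqueous stock to 0.01 nM) preincubated with enzyme 15 min at room temperature. Initial rates taken over 10–100 s, uncatalysed rate subtracted. Ki by non-linear least squares, mean of at least three determinations.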

For a further test, the system named is SK-BR-3. Description: Antiproliferative activity against human SKBR3 cells at 100 uM after 5 days by SRB assay under normoxic condition. The test is classed as functional, cell-based. Summed up:
(§1)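 Cells seeded at 1 × 10^3 per well, adhered 48 h, medium removed, then exposed to compound at 100 μM. After 5 days, growth measured by SRB: fixed with cold 25% TCA 1 h at 4 °C, stained with SRB in 1% acetic acid 30 min at room temperature, dye solubilised in 10 mM Tris pH 10.5, read at 540. Values expressed relative to untreated control (1.0).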
On the technique in general: Sulforhodamine B stains cellular protein and so reports cell mass.

The subject of the next test is MDA-MB-361. Kind of test: Antiproliferative activity against human MDA-MB-361 cells at 100 uM after 5 days by SRB assay under normoxic condition. It counts as functional, cell-based. In short, it runs like this:
as §1

The next test has as its system MCF-10A. Kind of test: Antiproliferative activity against human MCF10A cells at 100 uM after 5 days by SRB assay under normoxic condition. It counts as functional, cell-based. Summed up:
as §1

Test [1] has as its system MCF7. Kind of test: Antiproliferative activity against human MCF7 cells after 5 days by SRB assay under hypoxic condition. The test is classed as functional, cell-based. Summed up: (§2)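 MCF7 seeded at 3 × 10^3 per well, adhered 48 h, then equilibrated 6 h at 0.5% O2 in a hypoxia station. Compounds added in hypoxic medium across 0.1–100 μM. After 5 days, proliferation measured by SRB: cold 25% TCA fixation 1 h at 4 °C, SRB in 1% acetic acid 30 min, solubilised in 10 mM Tris pH 10.5, read at 540.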

The subject of test [2] is MCF7. Description: Antiproliferative activity against human MCF7 cells at 30 uM after 5 days by SRB assay under hypoxic condition. The test is classed as functional, cell-based. Summed up: as §2
The subject of test [3] is MCF7. Description: Antiproliferative activity against human MCF7 cells at 10 uM after 5 days by SRB assay under hypoxic condition. It counts as functional, cell-based. Summed up:
as §2

The subject of a further test is ZR-75-1. Description: Antiproliferative activity against human ZR-75-1 cells at 100 uM after 5 days by SRB assay under normoxic condition. It counts as functional, cell-based. Summed up: as §1

Active and inactive are the calls of the source. The rule behind the calls is not given here.

Regarding `NS(=O)(=O)Oc1ccc(NC(=O)Nc2ccc(Cc3ccccc3)cc2)cc1`, at Carbonic anhydrase 9, the inhibition constant (Ki) was determined as 16 nM.
Regarding `NS(=O)(=O)Oc1ccc(NC(=O)Nc2c(F)c(F)c(F)c(F)c2F)cc1`, the result in the test on SK-BR-3, in the test on MDA-MB-361, in the test on MCF-10A, in the test with MCF7 [2], in the test with MCF7 [3] and in the test on ZR-75-1 was Active. Also, the Activity entry in the test with MCF7 [1] is “Dose-dependent effect”.
Turning to `COc1ccc(NC(=O)Nc2ccc(OS(N)(=O)=O)cc2)cc1`, the result in the test with SK-BR-3, with MDA-MB-361, in the test with MCF-10A, in the test on MCF7 [2], in the test with MCF7 [3] and in the test with ZR-75-1 was Active. In addition, in the test with MCF7 [1], the Activity result was “Dose-dependent effect”.
As for `NS(=O)(=O)Oc1ccc(NC(=O)Nc2ccc([N+](=O)[O-])cc2)cc1`, the result in the test with SK-BR-3, with MDA-MB-361, in the test on MCF-10A, with MCF7 [2], in the test on MCF7 [3] and in the test with ZR-75-1 was Active. Moreover, the Activity entry with MCF7 [1] was “Dose-dependent effect”.
On Carbonic anhydrase 9, `NS(=O)(=O)Oc1ccc(NC(=O)NCCc2cccc3ccccc23)cc1` showed a Ki of 15 nM.
Regarding `NS(=O)(=O)Oc1ccc(NC(=O)NCCc2ccccc2)cc1`, the result with SK-BR-3, with MDA-MB-361, in the test on MCF-10A, in the test on MCF7 [2], in the test on MCF7 [3] and in the test on ZR-75-1 was Active. For the same compound, the Activity result in the test on MCF7 [1] was “Dose-dependent effect”.
Take `Cc1cc(C)cc(NC(=O)Nc2ccc(OS(N)(=O)=O)cc2)c1`: the outcome in the test on SK-BR-3, in the test on MDA-MB-361, in the test on MCF-10A, in the test with MCF7 [2], in the test on MCF7 [3] and with ZR-75-1 was Active.
For `NS(=O)(=O)Oc1ccc(NC(=O)Nc2ccc(Cl)cc2)cc1`, the outcome in the test with SK-BR-3, in the test with MDA-MB-361, in the test on MCF-10A, in the test on MCF7 [2], with MCF7 [3] and in the test on ZR-75-1 was Active. In the test on MCF7 [1], the Activity result was “Dose-dependent effect”.
As for `CN(C)c1ccc(NC(=O)Nc2ccc(OS(N)(=O)=O)cc2)cc1`, the outcome in the test on SK-BR-3, in the test on MDA-MB-361, with MCF-10A, with MCF7 [2], with MCF7 [3] and in the test on ZR-75-1 was Active. Moreover, the Activity entry with MCF7 [1] is “Dose-dependent effect”.
As to `NS(=O)(=O)Oc1ccc(NC(=O)Nc2ccc(Oc3ccccc3)cc2)cc1`, the result in the test with SK-BR-3, with MDA-MB-361, with MCF-10A, in the test with MCF7 [2], with MCF7 [3] and with ZR-75-1 was Active. Further, the Activity entry in the test with MCF7 [1] was “Dose-dependent effect”.
In the case of `NS(=O)(=O)Oc1ccc(NC(=O)Nc2ccc(F)cc2)cc1`, the result with SK-BR-3, with MDA-MB-361, with MCF-10A, in the test on MCF7 [2], in the test with MCF7 [3] and in the test with ZR-75-1 was Active. Further, the Activity entry with MCF7 [1] is “Dose-dependent effect”.
The compound `CCOC(=O)c1cccc(NC(=O)Nc2ccc(OS(N)(=O)=O)cc2)c1` yielded a Ki on Carbonic anhydrase 9 of 12 nM.
For `CC(C)(C)OC(=O)N1CCC(NC(=O)Nc2ccc(OS(N)(=O)=O)cc2)CC1`, the Ki at Carbonic anhydrase 9 worked out at 7 nM.
With `CCOC(=O)c1ccc(NC(=O)Nc2ccc(OS(N)(=O)=O)cc2)cc1`, the affinity on Carbonic anhydrase 9 corresponds to a Ki of 8 nM.
Turning to `CCOC(=O)c1ccccc1NC(=O)Nc1ccc(OS(N)(=O)=O)cc1`, affinity at Carbonic anhydrase 9 was put at a Ki of 8 nM.
